# Laboratory results published in ChEMBL document CHEMBL1132920, “Syntheses of (R)- and (S)-2- and 6-fluoronorepinephrine and (R)- and (S)-2- and 6-fluoroepinephrine: effect of stereochemistry on fluorine-induced adrenergic selectivities” (J Med Chem, 2000).
# What was measured:
# [1] = molecular target: Beta-1 adrenergic receptor (Rattus norvegicus, UniProt P18090); experiment: Binding of [3H]dihydroalprenolol to beta-1 adrenergic receptor of rat cerebral cortical membranes; type: cell membranes, Membrane
# Chain of Beta-1 adrenergic receptor (P18090 whole entry): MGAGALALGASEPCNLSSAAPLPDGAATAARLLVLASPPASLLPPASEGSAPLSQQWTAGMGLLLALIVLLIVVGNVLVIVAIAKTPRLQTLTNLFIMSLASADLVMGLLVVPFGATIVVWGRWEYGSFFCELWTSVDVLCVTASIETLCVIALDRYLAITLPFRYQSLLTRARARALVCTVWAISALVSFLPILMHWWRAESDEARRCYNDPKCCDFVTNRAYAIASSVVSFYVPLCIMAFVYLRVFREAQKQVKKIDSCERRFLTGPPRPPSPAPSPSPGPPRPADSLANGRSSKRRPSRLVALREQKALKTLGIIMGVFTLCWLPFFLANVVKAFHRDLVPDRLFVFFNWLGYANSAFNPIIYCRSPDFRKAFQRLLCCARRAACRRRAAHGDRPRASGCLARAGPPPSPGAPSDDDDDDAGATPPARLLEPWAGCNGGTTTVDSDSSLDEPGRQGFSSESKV
# Summary of the method: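 Competition assay measuring displacement of specific [3H]dihydroalprenolol binding from rat cerebral cortical membranes to give beta-1 adrenergic receptor affinity.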
# [2] = molecular target: Adrenergic receptor alpha-1 (Rattus norvegicus) (UniProt P15823+P23944+P43140); experiment: Binding of [3H]prazosin to alpha-1 adrenergic receptor of rat cerebral cortical membranes at 100 uM; type: cell membranes; settings: Membrane
# [3] = molecular target: T1, Adrenergic receptor alpha-2 (Rattus norvegicus, UniProt P22086+P19328+P22909); experiment: Binding of [3H]clonidine to alpha-2-adrenergic receptor of rat cerebral cortical membranes; type: cell membranes, Membrane
# T1 sequence (P22086 whole entry): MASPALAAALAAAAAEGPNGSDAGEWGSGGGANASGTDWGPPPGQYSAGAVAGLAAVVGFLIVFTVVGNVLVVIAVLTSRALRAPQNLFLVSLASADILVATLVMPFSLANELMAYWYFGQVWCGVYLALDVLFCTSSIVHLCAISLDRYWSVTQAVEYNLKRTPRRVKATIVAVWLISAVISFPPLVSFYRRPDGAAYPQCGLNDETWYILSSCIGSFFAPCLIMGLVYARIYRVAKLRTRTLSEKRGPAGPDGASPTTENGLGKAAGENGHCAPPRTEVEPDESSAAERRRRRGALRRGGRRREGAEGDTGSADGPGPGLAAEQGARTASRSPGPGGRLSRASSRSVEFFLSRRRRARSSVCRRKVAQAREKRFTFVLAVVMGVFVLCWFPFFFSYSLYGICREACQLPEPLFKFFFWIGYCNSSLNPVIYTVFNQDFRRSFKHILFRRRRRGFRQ
# T1 sequence (P19328 whole entry): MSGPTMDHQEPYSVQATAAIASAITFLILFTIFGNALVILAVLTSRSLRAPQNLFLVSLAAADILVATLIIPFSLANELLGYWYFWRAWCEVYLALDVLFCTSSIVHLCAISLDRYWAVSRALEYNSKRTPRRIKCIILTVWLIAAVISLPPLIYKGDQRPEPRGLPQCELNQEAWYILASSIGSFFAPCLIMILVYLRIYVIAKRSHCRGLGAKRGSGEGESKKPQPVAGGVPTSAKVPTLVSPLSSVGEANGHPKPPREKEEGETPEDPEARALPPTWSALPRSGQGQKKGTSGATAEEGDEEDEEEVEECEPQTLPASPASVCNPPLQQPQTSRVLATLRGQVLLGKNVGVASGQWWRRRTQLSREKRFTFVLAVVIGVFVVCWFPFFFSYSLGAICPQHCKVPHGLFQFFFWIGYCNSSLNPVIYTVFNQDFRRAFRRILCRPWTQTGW
# T1 sequence (P22909 whole entry): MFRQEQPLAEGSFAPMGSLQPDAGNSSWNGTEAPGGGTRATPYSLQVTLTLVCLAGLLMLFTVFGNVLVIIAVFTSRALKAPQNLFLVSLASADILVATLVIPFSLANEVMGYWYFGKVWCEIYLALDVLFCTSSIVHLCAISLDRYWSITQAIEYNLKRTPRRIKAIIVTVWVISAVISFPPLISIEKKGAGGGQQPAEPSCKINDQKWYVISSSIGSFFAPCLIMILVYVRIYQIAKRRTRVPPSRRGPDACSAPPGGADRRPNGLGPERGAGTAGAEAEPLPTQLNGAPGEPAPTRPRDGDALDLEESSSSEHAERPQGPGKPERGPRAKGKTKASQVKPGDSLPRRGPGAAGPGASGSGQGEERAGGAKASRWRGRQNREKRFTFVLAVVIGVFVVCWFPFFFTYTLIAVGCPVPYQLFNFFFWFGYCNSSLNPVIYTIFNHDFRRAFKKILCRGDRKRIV
# [4] = molecular target: T2, Adrenergic receptor alpha-1 (Rattus norvegicus, UniProt P15823+P23944+P43140); experiment: Binding of [3H]prazosin to alpha-1 adrenergic receptor of rat cerebral cortical membranes; type: cell membranes, Membrane
# T2 sequence (P15823 whole entry): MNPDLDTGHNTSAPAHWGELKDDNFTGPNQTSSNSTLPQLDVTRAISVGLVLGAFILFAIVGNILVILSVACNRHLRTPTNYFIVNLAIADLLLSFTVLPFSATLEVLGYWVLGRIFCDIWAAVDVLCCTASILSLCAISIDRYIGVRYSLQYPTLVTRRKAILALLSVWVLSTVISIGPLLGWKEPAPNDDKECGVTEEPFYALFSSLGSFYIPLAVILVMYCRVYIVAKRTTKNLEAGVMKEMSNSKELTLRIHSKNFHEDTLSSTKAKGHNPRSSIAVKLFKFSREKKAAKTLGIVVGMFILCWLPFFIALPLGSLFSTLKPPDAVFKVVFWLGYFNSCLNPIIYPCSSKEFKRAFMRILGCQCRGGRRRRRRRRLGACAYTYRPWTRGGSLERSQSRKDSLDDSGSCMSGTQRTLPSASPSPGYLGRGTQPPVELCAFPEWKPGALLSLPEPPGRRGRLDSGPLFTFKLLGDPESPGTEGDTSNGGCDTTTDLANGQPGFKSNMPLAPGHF
# T2 sequence (P23944 whole entry): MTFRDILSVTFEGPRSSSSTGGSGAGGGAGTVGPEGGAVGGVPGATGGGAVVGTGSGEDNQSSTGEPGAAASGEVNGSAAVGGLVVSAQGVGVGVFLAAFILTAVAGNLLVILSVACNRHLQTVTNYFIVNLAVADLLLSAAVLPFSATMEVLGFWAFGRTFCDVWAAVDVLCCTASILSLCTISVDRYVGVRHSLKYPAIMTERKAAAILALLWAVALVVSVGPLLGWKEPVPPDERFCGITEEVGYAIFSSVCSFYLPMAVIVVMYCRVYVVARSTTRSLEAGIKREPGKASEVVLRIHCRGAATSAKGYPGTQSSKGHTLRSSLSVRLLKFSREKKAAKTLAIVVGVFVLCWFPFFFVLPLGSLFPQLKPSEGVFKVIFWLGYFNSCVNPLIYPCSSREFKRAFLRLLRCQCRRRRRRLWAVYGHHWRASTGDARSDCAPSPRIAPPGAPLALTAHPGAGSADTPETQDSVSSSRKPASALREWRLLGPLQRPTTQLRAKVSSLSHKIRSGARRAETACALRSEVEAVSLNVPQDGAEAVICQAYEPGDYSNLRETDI
# T2 sequence (P43140 whole entry): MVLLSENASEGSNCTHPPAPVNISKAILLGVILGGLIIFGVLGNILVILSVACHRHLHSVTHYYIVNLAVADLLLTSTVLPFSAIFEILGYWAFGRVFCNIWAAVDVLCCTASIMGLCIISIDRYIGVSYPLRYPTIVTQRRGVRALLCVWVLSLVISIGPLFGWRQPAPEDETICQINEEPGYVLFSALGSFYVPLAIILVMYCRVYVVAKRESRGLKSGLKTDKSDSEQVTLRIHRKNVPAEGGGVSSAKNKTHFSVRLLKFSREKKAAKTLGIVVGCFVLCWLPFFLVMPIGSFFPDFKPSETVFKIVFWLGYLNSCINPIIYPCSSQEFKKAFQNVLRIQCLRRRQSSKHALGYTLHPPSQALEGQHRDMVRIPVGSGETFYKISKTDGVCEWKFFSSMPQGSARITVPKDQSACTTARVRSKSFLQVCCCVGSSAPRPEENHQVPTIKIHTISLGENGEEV
# Summary of the method: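 Affinity at alpha-1 adrenergic receptors measured as inhibition of specific [3H]prazosin binding to rat cerebral cortical membranes.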
Compound,Ki [1] [µM],inhibition [2] [%],Ki [3] [µM],Ki [4]
CNC[C@@H](O)c1ccc(O)c(O)c1 [L-ADRENALINE],13,–,–,–
NCC(O)c1cc(O)c(O)cc1F (racemic),–,20,–,–
CNC[C@H](O)c1ccc(O)c(O)c1F,–,–,0.067,–
NCCc1ccc(O)c(O)c1 [DOPAMINE],–,–,0.058,14 µM
"NCC(O)c1ccc(O)c(O)c1 (single isomer, unassigned)",–,18,–,–
NCCc1cc(O)c(O)cc1F,41,–,0.04,6 µM
CNC[C@H](O)c1cc(O)c(O)cc1F,~100,–,0.013,–
CNCC(O)c1cc(O)c(O)cc1F (racemic),~140,–,0.014,–
NCCc1ccc(O)c(O)c1F,19,–,0.12,16 µM
NC[C@@H](O)c1ccc(O)c(O)c1F,–,12,0.32,–
CNCC(O)c1ccc(O)c(O)c1F (racemic),–,–,0.06,–
NC[C@H](O)c1ccc(O)c(O)c1F,–,–,0.55,~ 25 uM
NC[C@@H](O)c1cc(O)c(O)cc1F,–,–,–,~ 12 uM
CNC[C@@H](O)c1cc(O)c(O)cc1F,~400,–,0.078,–
NC[C@H](O)c1cc(O)c(O)cc1F,–,–,–,3.7 µM
NCC(O)c1ccc(O)c(O)c1F (racemic),–,–,0.6,~ 50 uM
CNC[C@H](O)c1ccc(O)c(O)c1 (racemic) [EPINEPHRINE],2.1,–,–,–
CNC[C@@H](O)c1ccc(O)c(O)c1F,–,–,0.053,~ 40 uM
